Measured values as given in ChEMBL document CHEMBL4477204, “Tetrahydroisoquinoline-Derived Urea and 2,5-Diketopiperazine Derivatives as Selective Antagonists of the Transient Receptor Potential Melastatin 8 (TRPM8) Channel Receptor and Antiprostate Cancer Agents” (J Med Chem, 2016).
pEC50, pIC50: −log10 of the molar value. The source made the active and inactive calls. The calls are words filed in the database; no cut-off is given here.

How the values were obtained:
[1] = molecular target: T1, Transient receptor potential cation channel subfamily M member 8 (Rattus norvegicus, UniProt Q8R455); test: Antagonist activity at recombinant rat TRPM8 expressed in HEK293 cells assessed as inhibition of icilin-induced intracellular calcium accumulation preincubated for 5 mins followed by icilin addition by Fluo-4-AM probe-based spectrofluorimetric assay; type: cell-based
Outline: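 HEK-293 cells stably expressing the listed TRP channel (human TRPV1; rat TRPM8, TRPA1, TRPV2, TRPV3 or TRPV4) were Fluo-4-AM loaded (4 µM, 1 h, 25 °C) and suspended in Tyrode's buffer pH 7.4. Compound was added 5 min before agonist: icilin 0.25 µM (TRPM8), capsaicin 0.1 µM (TRPV1), AITC 100 µM (TRPA1), LPC 3 µM (TRPV2), thymol 100 µM (TRPV3), 4α-PDD 1 µM (TRPV4). Agonist alone was taken as 100%. IC50 from sigmoidal fit, at least triplicate.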

[2] = molecular target: T1, Transient receptor potential cation channel subfamily M member 8; test: Agonist activity at recombinant rat TRPM8 expressed in HEK293 cells assessed as increase in intracellular calcium accumulation by Fluo-4-AM probe-based spectrofluorimetric assay; type: cell-based; conditions: for EC50: hek293; for pEC50: read-out: EC50
Outline: (§1)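 HEK-293 cells stably expressing rat TRPM8 were loaded with Fluo-4-AM (4 µM, 0.02% Pluronic F-127) for 1 h at 25 °C in serum-free EMEM. They were then washed and suspended in Tyrode's buffer pH 7.4 in a stirred cuvette. [Ca2+]i fluorescence (ex 488/em 516 nm) was read before and after compound addition. Wild-type HEK-293 response was subtracted. Efficacy is expressed versus 4 µM ionomycin; EC50 comes from a sigmoidal fit.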

[3] = molecular target: Transient receptor potential cation channel subfamily M member 8 (Rattus norvegicus) (UniProt Q8R455); test: Agonist activity at recombinant rat TRPM8 expressed in HEK293 cells assessed as increase in intracellular calcium accumulation by Fluo-4-AM probe-based spectrofluorimetric assay relative to ionomycin; type: cell-based; outline: as §1
[4] = molecular target: Transient receptor potential cation channel subfamily M member 8 (Rattus norvegicus) (UniProt Q8R455); test: Agonist activity at recombinant rat TRPM8 expressed in HEK293 cells assessed as increase in intracellular calcium accumulation up to 10 uM by Fluo-4-AM probe-based spectrofluorimetric assay; type: cell-based; outline: as §1
in vitro = conditions: C57BL/6, mouse, liver microsomes

T1 sequence (Q8R455 whole entry): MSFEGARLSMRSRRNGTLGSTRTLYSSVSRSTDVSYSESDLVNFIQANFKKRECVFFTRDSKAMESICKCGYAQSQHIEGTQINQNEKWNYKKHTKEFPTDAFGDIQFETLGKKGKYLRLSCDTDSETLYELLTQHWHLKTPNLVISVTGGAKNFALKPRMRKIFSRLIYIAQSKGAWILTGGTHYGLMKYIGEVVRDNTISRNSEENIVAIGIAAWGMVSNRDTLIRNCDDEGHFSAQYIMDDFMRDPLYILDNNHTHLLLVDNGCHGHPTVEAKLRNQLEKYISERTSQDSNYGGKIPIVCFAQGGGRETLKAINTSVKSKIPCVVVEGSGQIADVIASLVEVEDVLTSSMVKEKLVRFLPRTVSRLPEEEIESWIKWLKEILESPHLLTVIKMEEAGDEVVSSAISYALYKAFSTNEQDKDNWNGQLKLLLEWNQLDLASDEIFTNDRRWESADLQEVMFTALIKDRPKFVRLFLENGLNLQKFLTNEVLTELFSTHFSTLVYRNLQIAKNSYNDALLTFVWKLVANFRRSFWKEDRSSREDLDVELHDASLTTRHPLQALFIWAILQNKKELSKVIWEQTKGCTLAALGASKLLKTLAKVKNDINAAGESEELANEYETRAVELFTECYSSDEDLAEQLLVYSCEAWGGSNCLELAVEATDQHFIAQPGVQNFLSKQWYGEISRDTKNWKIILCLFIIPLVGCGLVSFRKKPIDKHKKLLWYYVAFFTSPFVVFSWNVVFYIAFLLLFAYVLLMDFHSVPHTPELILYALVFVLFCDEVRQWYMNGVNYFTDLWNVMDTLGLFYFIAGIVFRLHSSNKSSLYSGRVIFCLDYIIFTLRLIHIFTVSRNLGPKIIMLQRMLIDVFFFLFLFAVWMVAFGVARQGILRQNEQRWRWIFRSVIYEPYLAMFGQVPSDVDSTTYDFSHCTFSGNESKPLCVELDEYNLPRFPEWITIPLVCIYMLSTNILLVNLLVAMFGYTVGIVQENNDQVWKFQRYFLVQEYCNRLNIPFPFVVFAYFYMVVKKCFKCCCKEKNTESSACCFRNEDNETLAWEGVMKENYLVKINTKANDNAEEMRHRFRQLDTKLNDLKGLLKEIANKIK
Chain of Transient receptor potential cation channel subfamily M member 8 (Rattus norvegicus) (Q8R455 whole entry, looked up): as the sequence (Q8R455 whole entry) above

Row | Compound | pIC50 [1] | EC50 [2] | pEC50 [2] | Activity [3] [%] | Activity [4] | CLint scaled at 1 h, 3 µM (in vitro) [mL/min/kg]
1 | COc1ccc(CCNC(=O)N2CCc3cc(OC)c(OC)cc3C2c2cccc([N+](=O)[O-])c2)cc1OC (configuration not stated) | < 4.30 | Not Active | – | – | – | –
2 | COc1ccc(CCNC(=O)N2CCc3cc(OC)c(OC)cc3C2c2ccc(Cl)cc2)cc1OC (configuration not stated) | 4.50 | Not Active | – | – | – | –
3 | COc1cc2c(cc1OC)C(c1cccc(-c3cccc([N+](=O)[O-])c3)n1)=NCC2 | 4.64 | Not Active | – | – | – | –
4 | CCC1c2cc(OC)c(OC)cc2CCN1C(=O)NCCc1ccc(OC)c(OC)c1 (configuration not stated) | < 4.30 | Not Active | – | – | – | –
5 | COc1ccc(/C=C2\NC(=O)[C@@H]3Cc4cc(OC)c(OC)cc4[C@@H](c4cccc([N+](=O)[O-])c4)N3C2=O)cc1OC | 4.45 | Not Active | – | – | – | –
6 | COc1ccc(/C=C2\NC(=O)[C@@H]3Cc4cc(OC)c(OC)cc4[C@@H](c4ccc(Br)cc4)N3C2=O)cc1OC | 4.37 | Not Active | – | – | – | –
7 | CCC1c2cc(OC)c(OC)cc2CCN1C(=O)NCCc1cc(OC)c(OC)cc1C(CC)S(=O)(=O)c1ccc(C)cc1 (configuration not stated) | < 4.30 | – | 4.58 | 15.3 | inactive | –
8 | COc1cc2c(cc1OC)[C@@H](c1ccc(C(F)(F)F)cc1)N(C(=O)N1CCc3cc(OC)c(OC)cc3[C@@H]1c1ccc(C(F)(F)F)cc1)CC2 | 4.97 | Not Active | – | – | – | –
9 | COc1ccc(CCNC(=O)N2CCc3cc(OC)c(OC)cc3C2c2ccccc2)cc1OC (configuration not stated) | 5.92 | Not Active | – | – | – | 39.6
10 | COc1cc2c(cc1OC)[C@@H](c1ccc(F)cc1)N(C(=O)N1CCc3cc(OC)c(OC)cc3[C@@H]1c1ccc(F)cc1)CC2 | < 4.30 | Not Active | – | – | – | –
11 | COc1ccc(/C=C2\NC(=O)[C@@H]3Cc4cc(OC)c(OC)cc4[C@@H](c4ccccc4Cl)N3C2=O)cc1OC | 4.41 | Not Active | – | – | – | –
12 | COc1ccc(CCNC(=O)NCCc2ccc(OC)c(OC)c2)cc1OC | < 4.30 | Not Active | – | – | – | –
13 | CCCC1c2cc(OC)c(OC)cc2CCN1C(=O)NCCc1ccc(OC)c(OC)c1 (configuration not stated) | < 4.30 | Not Active | – | – | – | –
14 | COc1ccc(/C=C2\NC(=O)[C@@H]3Cc4cc(OC)c(OC)cc4[C@@H](c4ccccc4)N3C2=O)cc1OC | 4.89 | – | 4.80 | 14.7 | inactive | –
15 | COc1ccc(CCNC(=O)N2CCc3cc(OC)c(OC)cc3C2c2ccc(Br)cc2)cc1OC (configuration not stated) | 4.32 | Not Active | – | – | – | –
16 | COc1cc2c(cc1OC)[C@@H](c1ccc(Oc3ccc([N+](=O)[O-])cc3)cc1)N(C(=O)N1CCc3cc(OC)c(OC)cc3[C@@H]1c1ccc(Oc3ccc([N+](=O)[O-])cc3)cc1)CC2 | < 4.30 | Not Active | – | – | – | –
17 | COc1cc2c(cc1OC)C(c1ccc(C(F)(F)F)cc1)N(C(C)=O)CC2 (configuration not stated) | < 4.30 | Not Active | – | – | – | –
18 | COc1cc2c(cc1OC)[C@H](c1ccc3ccccc3c1)N(C(=O)N1CCc3cc(OC)c(OC)cc3[C@@H]1c1ccc3ccccc3c1)CC2 (racemic) | < 4.30 | Not Active | – | – | – | –

Row | Compound | pIC50 [1] | EC50 [2] | pEC50 [2] | Activity [3] [%] | Activity [4] | CLint scaled at 1 h, 3 µM (in vitro) [mL/min/kg]
19 | COc1cc2c(cc1OC)C(c1ccc([N+](=O)[O-])cc1[N+](=O)[O-])NCC2 (racemic) | < 4.30 | Not Active | – | – | – | –
20 | COc1cc2c(cc1OC)[C@H](c1ccc([N+](=O)[O-])cc1[N+](=O)[O-])N(C(=O)N1CCc3cc(OC)c(OC)cc3[C@@H]1c1ccc([N+](=O)[O-])cc1[N+](=O)[O-])CC2 (racemic) | < 4.30 | Not Active | – | – | – | –
21 | CCC[C@H]1c2cc(OC)c(OC)cc2CCN1C(=O)N1CCc2cc(OC)c(OC)cc2[C@@H]1CCC (racemic) | 5.07 | Not Active | – | – | – | –
22 | COc1cc2c(cc1OC)C(c1cccc(-c3cccc([N+](=O)[O-])c3)n1)NCC2 (racemic) | < 4.30 | Not Active | – | – | – | –
23 | COc1cc2c(cc1OC)[C@H](c1ccc(Oc3ccc([N+](=O)[O-])cc3)cc1)N(C(=O)N1CCc3cc(OC)c(OC)cc3[C@@H]1c1ccc(Oc3ccc([N+](=O)[O-])cc3)cc1)CC2 (racemic) | < 4.30 | Not Active | – | – | – | –
24 | COc1cc2c(cc1OC)[C@H](c1ccc(C(F)(F)F)cc1)N(C(=O)N1CCc3cc(OC)c(OC)cc3[C@@H]1c1ccc(C(F)(F)F)cc1)CC2 (racemic) | 6.74 | Not Active | – | – | – | 10.1
25 | COc1ccc(OC)c(C[C@@H]2NC(=O)[C@@H]3Cc4c(OC)ccc(OC)c4[C@@H](/C=C/c4ccccc4)N3C2=O)c1 (racemic) | 4.51 | Not Active | – | – | – | –
26 | COc1cc2c(cc1OC)[C@H](c1ccc(Br)cc1)N(C(=O)N1CCc3cc(OC)c(OC)cc3[C@@H]1c1ccc(Br)cc1)CC2 (racemic) | 5.66 | Not Active | – | – | – | 19.1
27 | COc1cc2c(cc1OC)[C@H](c1ccccc1Cl)N(C(=O)N1CCc3cc(OC)c(OC)cc3[C@@H]1c1ccccc1Cl)CC2 (racemic) | 4.70 | Not Active | – | – | – | 52.9
28 | COc1ccc(CCNC(=O)N2CCc3cc(OC)c(OC)cc3C2c2ccccc2Cl)cc1OC (racemic) | 4.34 | Not Active | – | – | – | –
29 | COc1cc2c(cc1OC)[C@H](c1cccc(-c3cccc([N+](=O)[O-])c3)n1)N(C(=O)N1CCc3cc(OC)c(OC)cc3[C@@H]1c1cccc(-c3cccc([N+](=O)[O-])c3)n1)CC2 (racemic) | 4.36 | Not Active | – | – | – | –
30 | COc1cc2c(cc1OC)[C@H](c1cccc([N+](=O)[O-])c1)N(C(=O)N1CCc3cc(OC)c(OC)cc3[C@@H]1c1cccc([N+](=O)[O-])c1)CC2 (racemic) | 4.35 | Not Active | – | – | – | –
31 | COc1cc2c(cc1OC)[C@H](c1ccc([N+](=O)[O-])cc1)N(C(=O)N1CCc3cc(OC)c(OC)cc3[C@@H]1c1ccc([N+](=O)[O-])cc1)CC2 (racemic) | < 4.30 | – | 4.85 | 22.7 | inactive | –
32 | COc1cc(C[C@@H]2NC(=O)[C@@H]3Cc4c(OC)c(C)c(OC)c(OC)c4[C@H](/C=C/c4ccccc4)N3C2=O)c(OC)c(C)c1OC (racemic) | 5.49 | – | 4.68 | 26.6 | inactive | –
33 | COc1cc(C[C@@H]2NC(=O)[C@H](Cc3cc(OC)c(OC)c(C)c3OC)NC2=O)c(OC)c(C)c1OC (racemic) | < 4.30 | Not Active | – | – | – | –
34 | COc1c(C)c(OC)c(OC)c2c1C[C@H]1C(=O)N3[C@@H](Cc4c(OC)c(C)c(OC)c(OC)c4[C@@H]3/C=C/c3ccccc3)C(=O)N1[C@H]2/C=C/c1ccccc1 (racemic) | 5.06 | Not Active | – | – | – | –
35 | COc1cc2c(cc1OC)C(c1ccc(Cl)cc1)NCC2 (racemic) | < 4.30 | Not Active | – | – | – | –
